HSV replic up – increases HSV replication in cells; HSV replication augmentation in cells, fold increase; maximum fold increase; 220,000 compounds, 0.005% hits; in the data active = maximum fold increase above about 1.5; inconclusive = no clear call, values can overlap the other calls; tested in PC3 cells
b-catenin transl – alters nuclear translocation of beta-catenin in HeLa cells. nuclear translocation activity, % at 5 µM. 190,000 compounds, 0.3% hits. AID 1665. immunofluorescence imaging;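 active = nuclear translocation activity above 50% at 5 µM, with a well cell count of 50 or more; inconclusive = wells under 50 cells across six images, flagged as toxic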;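 also: per-cell ratio of nuclear to cytoplasmic median beta-catenin stain intensity; plate controls were DMSO negative control for no effect and GSK-3 inhibitor IX positive control for full effect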
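assay system = human HeLa cells, endogenous beta-catenin | times = compound treatment 24 h, 37°C, 5% CO2 | detection = Anti-beta-catenin immunofluorescence on PFA-fixed, Triton-permeabilized cells, DAPI nuclei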
Dynein cargo inh – blocks dynein driven cargo transport along microtubules. 3617.4 mouse cells, GR-EGFP nuclear translocation imaging; test concentration mostly 20 µM; stimulated with dexamethasone, 1 µM; hits give low values. z-score, hits read low. 220,000 compounds, 0.47% hits;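 active = plate z-score of nuclear minus cytoplasmic receptor signal below a set negative limit, without overly bright fluorescence or cell loss, cut at about -3.5 in these data, passing the limit was not always enough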;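 also: z-score of nuclear minus cytoplasmic ring GR-EGFP intensity difference per well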
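Buffer or medium: Induction medium lacking tetracycline, stripped serum | Also added: Dexamethasone agonist, 1.0 µM final, for 30 min | Timing: 48 h induction, 1 h compound, 30 min dex at 37 °C | Detection: Formaldehyde fixation, Hoechst nuclear stain, 10x automated fluorescence imaging | Measure: Nuclear versus cytoplasmic GR-EGFP signal, averaged per well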
L major viab – inhibitors of Leishmania major promastigote growth. Leishmania major promastigotes, resazurin fluorescence viability. 200,000 compounds, 9% hits. AID 1063. inhibition, % at 10 µM; in the data active = inhibition above about 50%;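 also: promastigotes grown with compound for 44 hours at 28 °C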
MT stabilize HCS – stabilizes microtubules in HeLa cells | HeLa tubulin immunostaining HCS, 24 h; share of cells brighter than vehicle mean+2SD | % tubulin-high responders, % at 10 µM | 200,000 compounds, 0.83% hits;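 active = plate Z-score above 3 for both tubulin-high and condensed-nucleus cell shares, with cell loss under 80%, at 10 µM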;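 also: anti alpha tubulin signal scored within the nucleus-defined area of each cell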
Dynein confirm – dynein cargo transport inhibition, confirmation; shares compounds with Dynein cargo inh; 3617.4 GR-EGFP nuclear translocation imaging, dexamethasone-induced; calls only at 20 µM; 1,000 compounds, 69% hits;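 active = inhibition of receptor movement into the nucleus at or above a set limit in both runs, with normal cell brightness and cell count; inconclusive = limit reached in only one run, brightness and count normal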;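 also: dexamethasone at 1 µM final in well for 30 min; nuclear minus cytoplasmic GR-EGFP mean intensity difference in channel 2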
* marks the source's active call; other numbers are inactive results; i = inactive; ? = inconclusive; . = no result shown; + = active, no number. This is a sample that favours compounds with a hit; in the whole collection about 8.9% have one here.

SMILES	HSV replic up	b-catenin transl	Dynein cargo inh	L major viab	MT stabilize HCS	Dynein confirm
CC1=C(CO)C(=O)OC([C@@H](C)C2CC[C@H]3C4C[C@H]5O[C@]56[C@@H](O)C=CC(=O)[C@]6(C)C4CC[C@]23C)C1 (stereo partly specified)	i	0.6	-3.81*	.	.	?
CCOC(=O)C1(Cc2cccc(F)c2)CCN(Cc2cnc(C)s2)CC1	i	0.5	0.589	32.0	2.0	.
Cc1ccccc1CS(=O)(=O)c1nnc([C@H](CC(C)C)NC(=O)OC(C)(C)C)o1	i	-5.5	-3.73*	-5.0	1.6	+
O=C1N/C(=C/c2ccc(N3CCOCC3)o2)C(=O)N1c1cccc(Cl)c1	i	0.1	-4.15	2.5	2.6	i
COC(=O)c1cn(C(=O)OC)c2ccccc12	i	2.4	-0.672	19.4	3.7	.
Cc1ccc(CNC(=O)COC(=O)c2ccc(S(=O)(=O)N3CCCC3)cc2)cc1	i	2.6	-0.115	-4.8	2.0	.
COC(C/C=C/C(=O)COCc1ccccc1)OC	i	0.5	-5.71*	.	.	+
O=C(CCl)Nc1ccc(-c2ccccc2)cc1	i	2.2	-5.39*	79.2*	3.0	+
O=[N+]([O-])c1ccc(-c2ccc(/C=N/Nc3nc(N4CCCCC4)nc(N4CCCCC4)n3)o2)cc1	.	-2.1	-7.32	14.8	4.9	i
O=C(CCl)Nc1ccc(N2CCCCCC2)cc1	i	2.5	-6*	99.3*	7.7	+
Cc1cc(C)nc(NC(=O)c2ccc(Cl)cc2)n1	i	.	0.303	1.3	1.7	.
COC(=O)[C@H](CC(C)C)NC(=O)NCc1ccc(Cl)cc1	i	-0.9	-0.21	.	.	.
COC(=O)c1sccc1-c1ccc(C(=O)Nc2cccnc2)o1	i	.	0.768	41.7	1.7	.
O=C(CSc1nc2ccccc2c(=O)n1-c1ccc(F)c(Cl)c1)Nc1cccc(S(=O)(=O)N2CCOCC2)c1	i	-3.7	-0.766	41.3	3.2	.
COC(=O)c1c(NC(=O)CSc2nc3ccccc3c(=O)n2Cc2ccco2)sc(C)c1C	i	1.6	-0.711	13.6	5.2	.
Cc1cc(N/C=C\c2nnnn2-c2ccccc2)no1	i	.	-0.329	-0.8	2.8	.
CC1CC(C)(C)NC(=S)N1CC(=O)NCc1ccc(Cl)cc1 (stereo unspecified)	i	0.3	-0.252	-5.7	3.8	.
CS(=O)c1nc(-c2ccc(Br)cc2)cc(-c2ccccc2)c1C#N (stereo unspecified)	i	-1.0	-4.14*	100.4*	71.5	+
O=C(Nc1nc2ccsc2c(=O)s1)C1CCC1	i	-0.1	0.668	.	.	.
CCn1c(Cl)c(C=O)s/c1=N\S(=O)(=O)c1ccccc1	i	-0.9	-7.03*	.	.	+
COc1ccc(C(=O)/C=C/C(=O)N(CC(=O)NC2CCCCC2)Cc2ccc(F)cc2)c(O)c1	i	3.3	-4.54*	23.9	4.3	+
COC(=O)C1=C(C)Nc2nnnn2C1c1ccco1 (stereo unspecified)	i	.	-1.04	-4.9	3.1	.
O=C(/C=C/c1ccccc1)/C=C/c1ccccc1	i	-2.2	-7.02*	100.1*	3.5	+
COc1ccc(CC(=O)n2[nH]c(=O)cc(C)c2=O)cc1OC	i	-1.1	-5.74*	.	.	?
CCCN1C(=O)/C(=C/c2c(NCCCOC(C)C)nc3c(C)cccn3c2=O)SC1=S	?	2.7	-4.62	-7.1	1.9	?
SMILES	HSV replic up	b-catenin transl	Dynein cargo inh	L major viab	MT stabilize HCS	Dynein confirm
CCc1ccc(/C=C/C(=O)c2c(C)cc(C)[nH]c2=O)cc1	i	0.8	-4*	58.8*	5.4	+
CCCc1ccc(/C=C2\C(=O)c3ccccc3C(O)=C2C(=O)OCC)cc1	?	-0.4	-3.54*	-7.0	4.9	?
CC(=O)OCCCNc1cc(Sc2ccc(C)cc2)c2nonc2c1[N+](=O)[O-]	i	1.0	-4.61*	5.5	2.9	i
O=C(CCl)Nc1cccc(Oc2ccccc2)c1	i	-0.4	-4.28*	97.9*	5.2	+
CCCC(=O)OCCNc1cc(SCCC(=O)OC)c2nonc2c1[N+](=O)[O-]	i	-1.0	-4.51*	16.4	3.9	+
N#Cc1ccccc1CSc1ccc(-c2nc3ccccc3[nH]2)cn1	i	-0.4	1.07	21.6	1.6	.
Cc1cccc(N2CN(Cc3cccnc3)CNC2=S)c1C	i	2.3	-0.109	11.2	1.4	.
N#C/C(=C\c1sc(N2CCOCC2)nc1-c1ccccc1)C(=O)Nc1cccc2ccccc12	i	-0.2	-5.6	38.2	4.8	?
COc1cccc(C2(O)CCN(CC(=O)NCC3CC3)CC2)c1	i	-0.9	-0.682	-5.8	3.0	.
CN(CCc1ccccn1)S(=O)(=O)c1ccccc1F	i	-0.3	-1.05	-5.2	3.4	.
O=C1N(Cc2cccnc2)C[C@@H]2C[C@@H](c3cccc(C(F)(F)F)c3)N3CCC[C@@]123	i	-0.1	-0.896	-1.6	3.5	.
Cn1c(C(=O)N2COCC2(C)C)cc2c(=O)n3ccccc3nc21	.	-1.4	-0.341	4.7	6.6	.
C/C(CCc1oc2c(Br)cc(Br)cc2c1-c1ccc(C)o1)=N\O	i	0.7	-4.06*	17.8	2.8	i
Cc1ccc(C(=O)NCCN2CCOCC2)cc1Cl	i	-4.8	-0.359	-2.4	2.0	.
CN1CCN(C2=C(Cl)C(=O)N(c3ccc(Cl)c(Cl)c3)C2=O)CC1	i	-5.1	-4.58*	5.6	4.4	?
COc1ccc(Cn2c(O)c(C=Nc3ccccc3)c3ccccc3c2=O)cc1	i	-0.2	0.218	31.1	1.9	.
Cc1ccccc1-c1nc(CN2CCC(C(=O)NCCCN3CCCC3)CC2)c(C)o1	i	0.4	-0.0469	3.2	2.4	.
CCOC(=O)c1c(NC(=O)CSc2nc3cccnc3n2C)sc(C(C)=O)c1C	i	2.0	-0.26	-4.0	2.2	.
CCOC(=O)CSc1nc2ccccc2n1CC(=O)N1CCN(c2ccccc2)CC1	i	-0.4	0.0137	-7.1	5.9	.
COC(=O)c1cc(NC(=O)c2cccc(Cl)c2)c(=O)oc1/C=C/Nc1cc(C)cc(C)c1	?	-0.5	-7.47	1.1	5.1	+
Cc1ccc(NC(=O)CN(C)C(=O)Cn2ncc(Cl)c(Cl)c2=O)cc1	i	-1.3	-6.33*	73.5*	4.7	+
CN(C)CCCn1c(SCC(=O)N2c3ccccc3Sc3ccccc32)nc2ccccc2c1=O	i	0.2	-4.19*	100.5*	19.1	i
Cn1ccnc1Sc1cc(NCCCO)c([N+](=O)[O-])c2nonc12	i	-2.8	-4.9*	-1.8	3.6	+
CCOC(=O)C1=C(O)c2ccccc2C(=O)/C1=C\c1ccc(CC)cc1	?	1.6	-4.71	-4.6	3.5	i
COc1ccc(C(=O)Nc2nc3ccc(S(C)(=O)=O)cc3s2)cc1OC	i	-1.6	-0.501	0.1	3.0	.
O=C(Cn1ncc(Cl)c(Cl)c1=O)c1ccc(Cl)cc1	.	-1.3	-3.99*	75.9*	1.7	i
